In ChEMBL document CHEMBL2040719, “Fragment-based design of symmetrical bis-benzimidazoles as selective inhibitors of the trimethoprim-resistant, type II R67 dihydrofolate reductase” (J Med Chem, 2012):
pIC50, pKi: −log10 of the molar value. Calls of active or inactive are those of the source. No cut-off for these calls is given here.

Legend:
[1] = Inhibition of recombinant type N-terminal His6-tagged 2 R67 DHFR expressed in Escherichia coli BL21 using DHF as substrate by spectrophotometry
In short: (§1)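 His-tagged R67 DHFR purified from E. coli by Ni affinity with an imidazole gradient. Activity followed as NADPH plus DHF depletion at 340 nm (Δε 12800 M⁻¹cm⁻¹) in 400 mM HEPES pH 7.0 with 10% final DMSO. Reactions started with 250 nM enzyme; initial rates (<10% conversion). Ki via Cheng–Prusoff with KM(NADPH) 1.6 μM, assuming competitive inhibition.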

[2] = target: T1, Dihydrofolate reductase (Homo sapiens) (UniProt P00374); assay: Inhibition of human chromosomal DHFR expressed in Escherichia coli BL21 using DHF as substrate assessed as remaining activity at 10 mM by spectrophotometry relative to control
T1 sequence (whole entry): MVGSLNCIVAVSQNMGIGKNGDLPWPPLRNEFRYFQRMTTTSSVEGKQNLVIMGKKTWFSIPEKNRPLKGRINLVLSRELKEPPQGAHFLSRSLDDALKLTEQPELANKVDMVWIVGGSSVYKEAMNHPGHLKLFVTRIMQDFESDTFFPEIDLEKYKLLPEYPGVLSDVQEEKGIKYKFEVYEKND
In short: (§2)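 Human chromosomal DHFR overexpressed in E. coli BL21(DE3). Spectrophotometric assay at 340 nm following NADPH/DHF depletion in 50 mM potassium phosphate pH 8.0, 10% final DMSO, initial rates. Each compound was tested at its highest concentration allowed by solubility and absorbance; activity reported relative to the uninhibited control.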

[3] = Inhibition of Escherichia coli R67 DHFR; in short: as §1
[4] = target: T1, Dihydrofolate reductase (Homo sapiens); assay: Inhibition of human chromosomal DHFR expressed in Escherichia coli BL21 using DHF as substrate assessed as remaining activity at 30 mM by spectrophotometry relative to control; in short: as §2
[5] = Competitive inhibition of recombinant R67 DHFR expressed in Escherichia coli BL21 using DHF as substrate by Dixon plot analysis in the presence of 5 to 80 uM NADPH
In short: (§3)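 Dixon method in 50 mM potassium phosphate pH 7.0, 10% DMSO. NADPH series: DHF fixed at 50 μM, NADPH at 5 or 80 μM, inhibitor over a range spanning Ki. DHF series: NADPH fixed at 50 μM. Reciprocal rates plotted against inhibitor concentration; Ki taken from the slope intersection; triplicates, mean ± SD.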

[6] = Competitive inhibition of recombinant R67 DHFR expressed in Escherichia coli BL21 using 25 to 164 uM DHF as substrate by Dixon plot analysis in the presence of 50 uM of NADPH; in short: as §3
[7] = test system: Escherichia coli; assay: Antibacterial activity against Escherichia coli […] expressing […] up to 1 mM in presence of 50 ug/mL Trimethoprim; type: functional, organism-based
In short: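 E. coli XL1-Blue expressing R67 DHFR grown in M9 minimal medium with 50 μg/mL TMP to block chromosomal DHFR; growth inhibition tested up to 1 mM (maximal concentration).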

[8] = Cytotoxicity against mouse 3T6 cells assessed as cell death at 200 uM after 72 hrs by MTT assay; type: cell-based
In short: (§4)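 Mouse 3T6 embryonic fibroblasts in DMEM + 10% heat-inactivated FBS, 37 °C, 5% CO2, seeded at 5×10³ cells/well. Eight dilutions 0.05–200 μM from DMSO, medium with compound renewed at 24 h, 48 h further incubation. MTT 3 h, read at 540 nm with 690 nm reference. Triplicates; % inhibition versus blank-corrected solvent controls; IC50 from the plot.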

[9] = target: T1, Dihydrofolate reductase (Homo sapiens); assay: Inhibition of human chromosomal DHFR expressed in Escherichia coli BL21 using DHF as substrate assessed as remaining activity at 400 uM by spectrophotometry relative to control
[10] = target: T1, Dihydrofolate reductase (Homo sapiens); assay: Inhibition of human chromosomal DHFR expressed in Escherichia coli BL21 using DHF as substrate assessed as remaining activity at 5 mM by spectrophotometry relative to control; in short: as §2
[11] = target: T1, Dihydrofolate reductase (Homo sapiens); assay: Inhibition of human chromosomal DHFR expressed in Escherichia coli BL21 using DHF as substrate assessed as remaining activity at 2.5 mM by spectrophotometry relative to control; in short: as §2
[12] = Cytotoxicity against mouse 3T6 cells after 72 hrs by MTT assay; type: cell-based; in short: as §4
[13] = target: T1, Dihydrofolate reductase (Homo sapiens); assay: Inhibition of human chromosomal DHFR expressed in Escherichia coli BL21 using DHF as substrate assessed as remaining activity at 300 uM by spectrophotometry relative to control
[14] = target: T1, Dihydrofolate reductase (Homo sapiens); assay: Inhibition of human chromosomal DHFR expressed in Escherichia coli BL21 using DHF as substrate assessed as remaining activity at 1 mM by spectrophotometry relative to control; in short: as §2

Row | SMILES | pIC50 [1] | inhibition [1] | pKi [1] | other results
1 | c1ccc2[nH]cnc2c1 |  | inactive |  | 
2 | Nc1cc2ccccc2cc1C(=O)O |  | inactive |  | 
3 | CO[C@@H]1[C@@H](OC(N)=O)[C@@H](O)[C@H](Oc2ccc3c(O)c(NC(=O)c4ccc(O)c(CC=C(C)C)c4)c(=O)oc3c2C)OC1(C)C [NOVOBIOCIN] |  |  |  | pKi [3]: 4.15
4 | O=C(O)c1ccc2[nH]nnc2c1 | 2.08 |  | 3.59 | Activity [4]: 69%
5 | O=C(O)c1ccc2c(c1)OCO2 |  | inactive |  | 
6 | O=C(O)c1cc2nccnc2s1 | 2.70 |  | 4.21 | Activity [10]: 37%
7 | Oc1nncc2ccccc12 [PHTHALAZINONE] | 1.77 |  | 3.28 | Activity [4]: 97%
8 | CC(C)n1nnc2cc(C(=O)O)ccc21 |  | inactive |  | 
9 | COc1cc2c(OC)cccc2cc1C(=O)O | 2.74 |  | 4.26 | Activity [10]: 14%
10 | O=C(O)c1ccc2[nH]cnc2c1 | 2.59 |  | 4.10 | Activity [2]: 75%
11 | Nc1c(/N=N/c2ccc(-c3ccc(/N=N/c4cc(S(=O)(=O)O)c5ccccc5c4N)cc3)cc2)cc(S(=O)(=O)O)c2ccccc12 [CONGO RED] |  |  |  | pKi [3]: 5.70

Continued, in another order:

Row | pIC50 [1] | inhibition [1] | SMILES | pKi [1] | other results
12 | 2.21 |  | O=C(O)c1ccc2cc(O)ccc2c1 | 3.72 | Activity [2]: 13%
13 | 4.19 |  | O=C(O)c1ccc2[nH]c(-c3ccc(OCCCCCOc4ccc(-c5nc6cc(C(=O)O)ccc6[nH]5)cc4)cc3)nc2c1 | 5.70 | pKi [5]: 5.38; pKi [6]: 5.01; Activity [7]: inactive; Activity [8]: 40%; Activity [9]: 95%
14 | 2.77 |  | Nc1ccc2cc(C(=O)O)ccc2c1 | 4.29 | Activity [11]: 14%
15 | ≤ 3.52 |  | c1ccc2[nH]c(-c3ccc(OCCCCCOc4ccc(-c5nc6ccccc6[nH]5)cc4)cc3)nc2c1 |  | pIC50 [12]: 6.01; Activity [13]: 110%
16 | ≤ 3.00 |  | O=C(O)c1ccc(OCCCCCOc2ccc(C(=O)O)cc2)cc1 |  | Activity [14]: 100%; pIC50 [12]: 4.47
17 |  | inactive | COc1ccc2cc(C(=O)O)ccc2c1 |  | 
18 |  | inactive | Cc1nc2cc(C(=O)O)ccc2[nH]1 |  | 
19 | 3.89 |  | O=C(O)c1ccc2[nH]c(-c3ccc(OCC(O)COc4ccc(-c5nc6cc(C(=O)O)ccc6[nH]5)cc4)cc3)nc2c1 | 5.40 | Activity [14]: 95%; Activity [7]: inactive; Activity [8]: 40%
